Assay results of several laboratories.
Lines come from different studies, so protocols differ.

SMILES | medium | tested at | time | pH | Papp [×10⁻⁶ cm/s]
c1ccc(-c2nc(N3CCC(c4ccccn4)C3)c3ccccc3n2)cc1 (stereo not shown) | PAMPA | 10 µM | 3 h | pH 7.4 | 42.4
CC(C)NCC(O)COc1cccc2ccccc12 (stereo not shown) | PAMPA-BBB | 0.5 µM | 4 h | pH 7.4 | 4.82
N=c1c2c(-c3ccccc3)cn(Cc3ccccc3)c2ncn1Cc1ccco1 | PAMPA | 50 µM | 30 min |  | 1740
CCCCNc1ccnc(Nc2cccc(-c3cccnc3)c2)n1 | PAMPA | 50 nM | 30 min |  | 1720
Cc1sc2[nH]c(=O)n(O)c(=O)c2c1C | PAMPA | 10 µM | 5 h |  | 1
N=c1c2c(-c3ccccc3)c(-c3ccccc3)n(Cc3ccc(S(N)(=O)=O)cc3)c2ncn1C1CCOCC1 | PAMPA | 50 µM | 30 min |  | 1
Cc1cc(C)c2cc(C(=O)NC3CCCCCCC3)[nH]c2c1 | PAMPA |  | 16 h |  | 0.18
COCC(C)Nc1ccnc(Nc2cccc(-c3cccnc3)c2)n1 (stereo not shown) | PAMPA | 50 nM | 30 min |  | 1910
C[C@@H](NC(=O)[C@@H](CC(=O)N1CCC(N2CCCCC2)CC1)N1C(=O)[C@@H](N2C(=O)OC[C@@H]2c2ccccc2)[C@H]1/C=C/c1cccc(F)c1)c1ccccc1 | PAMPA-BBB | 25 µg/mL | 18 h | pH 7.4 | > 4
O=c1[nH]c2sccc2c(=O)n1O | PAMPA | 10 µM | 5 h |  | 0.08
N=c1c2c(-c3ccccc3)c(-c3ccccc3)n(CCc3ccccc3)c2ncn1CC1CCOCC1 | PAMPA | 50 µM | 30 min |  | 1230
NC(=O)C1CCN(c2nc(-c3ccccn3)nc3ccccc23)C1 (stereo not shown) | PAMPA | 10 µM | 3 h | pH 7.4 | 8
CCN1CC(=O)NC(CC(C)C)C(=O)N(C)C(C)C(=O)NC(CC(C)C)C(=O)N2CCCC2C(=O)N(CC2CCCCC2)CC(=O)NC(CC(C)C)C(=O)N(C)C(C)C(=O)NC(Cc2ccccc2)C(=O)N2CCCC2C1=O (stereo not shown) | PAMPA |  |  |  | 18
CO[C@H]1CNC[C@@H](OCC2CCC(F)(F)CC2)[C@@H]1Nc1ncc(-c2cncc(C)c2)c2cc(C)c(=O)[nH]c12 | PAMPA |  |  | pH 7.4 | 19
COC(=O)c1cccc(-c2cccc(Nc3nccc(NC4CCCCC4)n3)c2)c1 | PAMPA | 50 nM | 30 min |  | 76.9
Cc1cc(-c2ccc(Sc3cc(=O)n(O)c(=O)[nH]3)cc2)ccc1F | PAMPA | 10 µM | 5 h |  | 1.1
O=C(O)c1ccc2c(c1)nc(NCc1ccccc1)c1ncncc12 | PAMPA |  | 5 h | pH 7.4 | 2.79
O=c1[nH]c2cc(-c3ccc(Cl)cc3)sc2c(=O)n1O | PAMPA | 10 µM | 5 h |  | 1
c1ccc(-c2nc(NCc3ccco3)c3ccccc3n2)nc1 | PAMPA | 10 µM | 3 h | pH 7.4 | 22.8
Cc1cccc(/C=C/[C@@H]2[C@H](N3C(=O)OC[C@@H]3c3ccccc3)C(=O)N2[C@H](CC(=O)N2CCC(N3CCCCC3)CC2)C(=O)N[C@H](C)c2ccccc2)c1 | PAMPA-BBB | 25 µg/mL | 18 h | pH 7.4 | > 4
c1ccc(CN2CCN(c3nc(-c4ccccn4)nc4ccccc34)CC2)cc1 | PAMPA | 10 µM | 3 h | pH 7.4 | 32.8
Cc1csc2[nH]c(=O)n(O)c(=O)c12 | PAMPA | 10 µM | 5 h |  | 0.2

SMILES | medium | tested at | time | pH | Papp [×10⁻⁶ cm/s]
CN(C)CCn1cnc2c(c(-c3ccccc3)c(-c3ccccc3)n2Cc2ccccc2)c1=N | PAMPA | 50 µM | 30 min |  | 1360
O=C(NCCN1CCCC1)c1cc(-c2ccc(CN3CCOCC3)cc2)nc2ccc(F)cc12 | PAMPA |  |  |  | 7.3
O=c1[nH]c2sc3c(c2c(=O)n1O)CCNC3 | PAMPA | 10 µM | 5 h |  | 0.07
CC(C)Nc1ccnc(Nc2cccc(-c3ccccn3)c2)n1 | PAMPA | 50 nM | 30 min |  | 2010
c1ccc(-c2nc(NCCn3ccnc3)c3ccccc3n2)nc1 | PAMPA | 10 µM | 3 h | pH 7.4 | 8.4
Cn1c(=O)c2c(ncn2C)n(C)c1=O | PAMPA | 200 µM | 5 h |  | 6.85
N=c1c2c(-c3ccccc3)c(-c3ccccc3)n(Cc3ccccc3)c2ncn1[C@H]1CC[C@H](O)CC1 | PAMPA | 50 µM | 30 min |  | > 1000
Fc1cccc(F)c1-c1nc(N2CCC(c3ccccn3)C2)c2ccccc2n1 (stereo not shown) | PAMPA | 10 µM | 3 h | pH 7.4 | 35.5
CC(C)Nc1ccnc(Nc2ccccc2-c2ccccc2)n1 | PAMPA | 50 nM | 30 min |  | 2360
N=c1c2c(-c3ccccc3)c(-c3ccccc3)n(Cc3ccc(OC(F)(F)F)cc3)c2ncn1[C@H]1CC[C@@H](O)CC1 | PAMPA | 50 µM | 30 min |  | 1250
CC[C@@H](C)[C@@H]1NC(=O)[C@@H](Cc2ccccc2)OC(=O)CN(C)C(=O)[C@H]([C@H](C)CC)NC(=O)[C@@H](Cc2ccccc2)OC(=O)CN(C)C1=O | PAMPA |  |  |  | 28
COC(=O)[C@H](C)Nc1ccnc(Nc2cccc(-c3cccnc3)c2)n1 | PAMPA | 50 nM | 30 min |  | 1910
O=C(O)c1ccc2c(c1)nc(NCc1ccccc1)c1ncccc12 | PAMPA |  | 5 h | pH 7.4 | 6.53
O=c1[nH]c2scc(-c3ccc(Cl)cc3)c2c(=O)n1O | PAMPA | 10 µM | 5 h |  | 0.5
c1cncc(-c2cccc(Nc3nccc(NC4CCOCC4)n3)c2)c1 | PAMPA | 50 nM | 30 min |  | 1840
O=c1[nH]c2c(-c3ccccc3)csc2c(=O)n1O | PAMPA | 10 µM | 5 h |  | 1.5
CC(C)[C@@H]1NC(=O)[C@@H](Cc2ccccc2)OC(=O)CN(C)C(=O)[C@H](C(C)C)NC(=O)[C@@H](Cc2ccccc2)OC(=O)CN(C)C1=O | PAMPA |  |  |  | 56
N#Cc1cccc(-c2nc(N3CCC(c4ccccn4)C3)c3ccccc3n2)c1 (stereo not shown) | PAMPA | 10 µM | 3 h | pH 7.4 | 36.9
CC(C)(C)Nc1ccnc(Nc2cccc(-c3cccnc3)c2)n1 | PAMPA | 50 nM | 30 min |  | 1990
COc1ccc(Nc2nc(-c3ccccn3)nc3ccccc23)cc1 | PAMPA | 10 µM | 3 h | pH 7.4 | 36.3
Cc1nc2n(c(=O)c1CCN1CCC(c3noc4cc(F)ccc34)CC1)CCCC2 | PAMPA-BBB | 50 µM | 16 h | pH 7.4 | 15.5
